Test results from PMC3616288 (The EMBO Journal, 2013).

Columns and labels:
[1] = target: T1, α‐COP (Schizosaccharomyces pombe, UniProt Q96WV5, F197K/I192K/L181K/L185K/L196K); assay: Isothermal calorimetry; format: binding, S. pombe; conditions: from ITC Kd values for α‐COP and β′‐COP
T1 sequence (Q96WV5 1-327 L181K/L185K/I192K/L196K/F197K): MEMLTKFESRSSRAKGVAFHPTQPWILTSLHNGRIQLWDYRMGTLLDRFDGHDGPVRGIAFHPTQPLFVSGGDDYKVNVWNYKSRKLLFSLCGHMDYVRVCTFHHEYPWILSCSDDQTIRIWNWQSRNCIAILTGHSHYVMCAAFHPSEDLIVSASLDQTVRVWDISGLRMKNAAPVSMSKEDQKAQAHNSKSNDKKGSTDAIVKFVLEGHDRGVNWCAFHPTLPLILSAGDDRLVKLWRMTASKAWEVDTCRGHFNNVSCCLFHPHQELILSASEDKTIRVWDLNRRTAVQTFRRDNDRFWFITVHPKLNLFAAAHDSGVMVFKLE
Outline: (§1)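 Synthetic peptides and protein were dialysed overnight into the same 20 mM Tris–HCl pH 7.5, 150 mM NaCl. α-COP target: quintuple-mutant S. pombe α-COP(1–327), His-Smt3-tagged, E. coli-expressed, tag cleaved. β′-COP target: S. cerevisiae β′-COP(1–814)/α-COP C-terminal fragment dimer from Hi-5 insect cells. Ratios are taken from the Kd values.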

[2] = target: T2, β′‐COP (Saccharomyces cerevisiae, UniProt P41811); assay: Isothermal calorimetry; format: binding, S. cerevisiae; conditions: ITC; relative to TFKKTN (yWbp1) peptide
T2 sequence (P41811 1-814): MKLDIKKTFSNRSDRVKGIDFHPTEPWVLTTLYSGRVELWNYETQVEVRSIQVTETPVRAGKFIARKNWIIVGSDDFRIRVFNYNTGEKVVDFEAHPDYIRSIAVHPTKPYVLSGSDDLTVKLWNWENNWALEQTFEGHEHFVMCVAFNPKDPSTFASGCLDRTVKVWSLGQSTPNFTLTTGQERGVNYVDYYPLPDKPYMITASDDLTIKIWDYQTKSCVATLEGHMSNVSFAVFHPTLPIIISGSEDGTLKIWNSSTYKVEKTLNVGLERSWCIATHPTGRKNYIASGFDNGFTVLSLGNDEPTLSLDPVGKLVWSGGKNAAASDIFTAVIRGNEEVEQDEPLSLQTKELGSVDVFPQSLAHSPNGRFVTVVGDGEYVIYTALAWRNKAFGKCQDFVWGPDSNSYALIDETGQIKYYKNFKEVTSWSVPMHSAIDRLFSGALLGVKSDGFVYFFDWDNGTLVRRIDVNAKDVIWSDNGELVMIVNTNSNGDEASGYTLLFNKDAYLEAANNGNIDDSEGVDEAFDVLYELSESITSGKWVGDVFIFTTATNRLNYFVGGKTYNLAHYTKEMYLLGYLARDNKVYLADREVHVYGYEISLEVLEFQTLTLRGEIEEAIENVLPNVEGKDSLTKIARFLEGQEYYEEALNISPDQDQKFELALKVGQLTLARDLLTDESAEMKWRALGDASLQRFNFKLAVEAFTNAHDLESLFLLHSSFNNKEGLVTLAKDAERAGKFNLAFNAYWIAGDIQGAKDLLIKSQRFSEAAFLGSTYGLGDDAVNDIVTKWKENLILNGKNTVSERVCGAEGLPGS
T2 sequence (P53622 642-818 partner limits assumed): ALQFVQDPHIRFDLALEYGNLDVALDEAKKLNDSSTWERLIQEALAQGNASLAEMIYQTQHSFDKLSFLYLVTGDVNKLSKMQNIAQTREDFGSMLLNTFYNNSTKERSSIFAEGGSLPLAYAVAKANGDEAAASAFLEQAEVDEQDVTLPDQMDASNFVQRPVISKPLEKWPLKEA
Outline: as §1

[3] = target: S. cerevisiae β′-COP(1–814)/α-COP(642–818) dimer (S. cerevisiae) (UniProt P41811); assay: ITC
[4] = target: T3, S. cerevisiae β′-COP(1–814)/α-COP(642–818) dimer (S. cerevisiae, UniProt P41811 1-814; P53622 642-818); assay: ITC
T3 sequence (looked up) 1: T2 sequence (P41811 1-814)
T3 sequence (looked up) 2: T2 sequence (P53622 642-818 partner limits assumed)

[5] = target: T4, S. cerevisiae β′-COP N-terminal β-propeller domain (residues 1–301) (S. cerevisiae, UniProt P41811 1-301); assay: crystal structure
T4 sequence (looked up): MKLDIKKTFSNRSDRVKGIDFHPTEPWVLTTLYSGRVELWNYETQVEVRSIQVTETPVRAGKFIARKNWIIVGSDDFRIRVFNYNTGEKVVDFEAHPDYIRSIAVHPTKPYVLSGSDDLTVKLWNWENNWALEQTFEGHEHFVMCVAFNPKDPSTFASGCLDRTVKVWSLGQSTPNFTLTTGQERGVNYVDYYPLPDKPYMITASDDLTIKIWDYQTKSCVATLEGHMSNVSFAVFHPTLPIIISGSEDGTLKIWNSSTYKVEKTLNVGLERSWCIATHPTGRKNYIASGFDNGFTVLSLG

[6] = target: T5, S. cerevisiae α-COP(1–818)/β′-COP(651–814) dimer (S. cerevisiae, UniProt P53622 1-818; P41811 651-814); assay: pull-down
T5 sequence (looked up) 1: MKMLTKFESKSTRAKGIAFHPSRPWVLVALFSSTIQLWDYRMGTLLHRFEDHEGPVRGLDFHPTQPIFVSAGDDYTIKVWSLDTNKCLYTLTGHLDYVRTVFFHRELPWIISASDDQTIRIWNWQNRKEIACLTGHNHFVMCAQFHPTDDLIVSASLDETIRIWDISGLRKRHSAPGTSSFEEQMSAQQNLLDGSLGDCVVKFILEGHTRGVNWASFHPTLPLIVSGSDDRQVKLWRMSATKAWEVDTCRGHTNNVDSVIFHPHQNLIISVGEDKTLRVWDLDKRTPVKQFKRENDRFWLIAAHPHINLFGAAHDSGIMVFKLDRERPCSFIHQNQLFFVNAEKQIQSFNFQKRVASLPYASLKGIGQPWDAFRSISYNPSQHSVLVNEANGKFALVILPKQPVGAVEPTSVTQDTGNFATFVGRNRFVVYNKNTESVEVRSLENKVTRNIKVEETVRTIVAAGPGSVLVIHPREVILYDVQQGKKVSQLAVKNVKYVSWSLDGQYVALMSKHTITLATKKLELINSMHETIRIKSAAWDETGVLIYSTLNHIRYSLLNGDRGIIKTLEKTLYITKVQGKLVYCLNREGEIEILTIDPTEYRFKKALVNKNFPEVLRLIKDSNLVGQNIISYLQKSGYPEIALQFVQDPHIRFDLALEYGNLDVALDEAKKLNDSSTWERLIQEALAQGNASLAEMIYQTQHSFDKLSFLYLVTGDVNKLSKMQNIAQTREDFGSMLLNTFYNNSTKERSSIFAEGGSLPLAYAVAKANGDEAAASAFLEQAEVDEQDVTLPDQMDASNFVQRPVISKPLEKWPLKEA
T5 sequence (looked up) 2: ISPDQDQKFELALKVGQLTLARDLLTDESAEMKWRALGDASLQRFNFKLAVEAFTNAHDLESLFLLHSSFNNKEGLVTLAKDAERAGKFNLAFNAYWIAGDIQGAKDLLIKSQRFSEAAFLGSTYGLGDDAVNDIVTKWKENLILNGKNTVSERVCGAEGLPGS

[7] = target: T3, S. cerevisiae …; assay: pull-down

TFKKSN
ratio of affinities of α‐COP and β′‐COP: factor by which the motif favours α‐COP [1]: 2.2 | binds more tightly than KKTN to β′‐COP by a factor [2]: 1.8 fold

yeast Wbp1 variant peptide TFKKSN
fold tighter binding than KKTN [3]: 1.8 fold

RRSFIDEKKMP [adenoviral E19 protein peptide RRSFIDEKKMP]
Kd [4]: 49 µM

PEKPHSD [Insig-1 peptide PEKPHSD]
binding result [4]: binds | binding result [5]: binds

FEKVHVQ [porcine epidemic diarrhoea virus spike protein peptide FEKVHVQ]
binding result [5]: binds

GARKLD [Scyl1 peptide GARKLD]
Kd [4]: 20.4 µM

IKTKLL [Emp47p peptide IKTKLL]
Kd [4]: 22.5 µM

RIRQEIIKTKLL (domain or fragment, yeast, UniProt P43555 434-445, looked up) [GST fused to the cytoplasmic region of Emp47p (KxKxx motif)]
binding result [6]: binds | binding result [7]: binds

RHLKSFFEAKKLV (domain or fragment, UniProt Q9BVK6 223-235, looked up) [GST fused to the cytoplasmic region of p25 (KKxx motif)]
binding result [6]: binds | binding result [7]: binds

TFKKTN [yeast Wbp1 peptide TFKKTN]
Kd [4]: 171 µM

AEKSHQE [Insig-2 peptide AEKSHQE]
binding result [4]: binds | binding result [5]: binds

EKEKSD [human Wbp1 (OST48) peptide EKEKSD]
Kd [4]: 3.4 µM

KYKSRRSFIDEKKMP (domain or fragment, adenovirus, UniProt P68978 145-159, looked up) [GST fused to the cytoplasmic region of adenoviral E19 protein (KKxx motif)]
binding result [6]: binds | binding result [7]: binds

FEAKKLV [p25 peptide FEAKKLV]
Kd [4]: 27.7 µM
